In ChEMBL document CHEMBL3227950, “Ames test of 1-(X-phenyl)-3,3-dialkyltriazenes. A quantitative structure-activity study” (J Med Chem, 1979):

tested on: Salmonella typhimurium; experiment: Mutagenicity in Salmonella typhimurium strain TA92 assessed as number of bacterial revertants after 2 days by Ames test in presence of rat liver S9 fraction; assay type: toxicity, organism-based; conditions: salmonella enterica subsp. enterica serovar typhimurium, s9, 48 h
Summary of the method: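 S. typhimurium TA92 (hisG46, pKM101) grown 12-16 h at 37 °C in nutrient broth (~10⁹ cells/mL). S-9 from livers of Aroclor 1254-induced female Sprague-Dawley rats (500 mg/kg ip, 5 days before sacrifice). Compound in Me₂SO, bacteria and S-9 mix preincubated 20 min at 30 °C, then plated in histidine/biotin top agar and incubated 2 days at 37 °C. Revertants were hand counted, with spontaneous control revertants subtracted. Triplicates were run. The end point was 30 revertants/10⁸ bacteria, interpolated to give log 1/C.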

SMILES | log(1/C)
CN(C)/N=N/c1ccc(NC(N)=O)cc1 | 5.59
CN(C)/N=N/c1ccc(-c2ccccc2)cc1 | 7.67
C=CCN(C)/N=N/c1ccc(C(N)=O)cc1 | 4.16
CN(C)/N=N/c1ccc(S(N)(=O)=O)cc1 | 3.49
CN(C)/N=N/c1ccc(Cl)cc1 | 6.48
CN(C)/N=N/c1cccc(C(N)=O)c1 | 3.51
CN(C)/N=N/c1[nH]cnc1C(N)=O [DACARBAZINE] | 3
Cc1ccc(/N=N/N(C)C)cc1 | 7
CN(C)/N=N/c1cc(C#N)cc(C#N)c1 | 3.46
CN(C)/N=N/c1cccc(NC(N)=O)c1 | 4.19
CC(=O)c1ccc(/N=N/N(C)C)cc1 | 4.47
COc1cc2c(c3oc(=O)c4c(c13)CCC4=O)[C@@H]1C=CO[C@@H]1O2 [AFLATOXIN] | 9.48
CN(C)/N=N/c1ccc(C#N)cc1 | 4.43
CCCCN(C)/N=N/c1ccc(C(N)=O)cc1 | 5.41
Cc1cccc(/N=N/N(C)C)c1 | 6.44
CN(C)/N=N/c1ccccc1 | 5.32
CN(C)/N=N/c1ccc(C(N)=O)cc1 | 4.04
CN(/N=N/c1ccc(C(N)=O)cc1)C(C)(C)C | 3.83
CN(C)/N=N/c1ccc(C(F)(F)F)cc1 | 5.99
CC(=O)Nc1ccc(/N=N/N(C)C)cc1 | 5.83
